The list is not random: actives were taken first. Their share in the collection is about 3.2%.
NR2E3 ag-1: inhibitors of NR2E3-RetCOR corepressor binding, primary screen, NR2E3 agonist project, biochemical, TR-FRET, GST-NR2E3, biotin-RetCOR. Photoreceptor-specific nuclear receptor (Homo sapiens), Q9Y5X4. 1536-well. inhibition of corepressor binding, % at 4.78 µM. hit rate 0.12% among 320,000;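 active = percent inhibition above the cutoff of mean plus 3 SD of all tested compounds, set per screening campaign, cut at about 20% in these data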;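 note: 0% = DMSO wells and 100% = biotin wells as full block of FRET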
Target sequence (Q9Y5X4 whole entry, looked up): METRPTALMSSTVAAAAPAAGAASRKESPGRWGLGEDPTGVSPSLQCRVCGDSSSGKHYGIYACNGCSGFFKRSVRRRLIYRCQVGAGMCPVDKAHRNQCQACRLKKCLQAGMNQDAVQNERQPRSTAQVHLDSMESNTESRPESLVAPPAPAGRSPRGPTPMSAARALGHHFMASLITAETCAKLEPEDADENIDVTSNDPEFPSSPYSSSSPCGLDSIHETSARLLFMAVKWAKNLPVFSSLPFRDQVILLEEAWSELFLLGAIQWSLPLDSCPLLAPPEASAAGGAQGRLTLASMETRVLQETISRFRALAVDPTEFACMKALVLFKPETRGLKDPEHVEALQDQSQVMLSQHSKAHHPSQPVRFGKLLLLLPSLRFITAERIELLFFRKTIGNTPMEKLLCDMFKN
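System: GST-tagged NR2E3 plus biotinylated RetCOR corepressor; Buffer or medium: pH 7.5 Tris-based buffer; Probe or stimulus: RetCOR corepressor, biotinylated, 7 nM; Doses: compound at 4.8 µM, single dose; Schedule: 5 h incubation at 4 °C; Technique: time-resolved FRET; Evaluation: percent inhibition of TR-FRET ratio; Replication: one well per compound, singlicate testing.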
DAX1 inh-1: DAX1 (NR0B1) inhibitors, primary screen, cell-based, HEK293, Gal4-DAX1, luciferase luminescence; HEK293 Gal4-DAX1 luciferase reporter; inhibition, % at 6.75 µM; hit rate 0.99% among 340,000; AID 504766, 2011;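 active = inhibition above the mean over all tested compounds plus 3 SD, cut at about 4.2% in these data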;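 note: 0% = DAX1-transfected cells with DMSO and 100% = empty-vector control cells with DMSO; inhibition shows as a rise in luminescence from relieved DAX1 repression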
Target sequence (P51843 207-470 limits assumed): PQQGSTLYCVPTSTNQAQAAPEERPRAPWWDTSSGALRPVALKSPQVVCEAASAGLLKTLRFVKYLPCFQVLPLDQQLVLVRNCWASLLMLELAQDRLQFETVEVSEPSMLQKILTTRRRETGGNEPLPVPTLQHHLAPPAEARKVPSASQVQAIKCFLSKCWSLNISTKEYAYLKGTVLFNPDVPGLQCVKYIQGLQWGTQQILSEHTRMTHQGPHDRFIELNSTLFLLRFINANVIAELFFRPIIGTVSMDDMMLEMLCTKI
DAX1 inh-2: DAX1 (NR0B1) inhibitors on StAR promoter, primary screen, cell-based, luminescence, SF-1 (NR5A1), full-length DAX-1; HEK293T StAR-luciferase reporter, SF-1/DAX-1 repression relief; inhibition, % at 6.8 µM; hit rate 1.1% among 370,000; AID 652010, 2013;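 active = inhibition above the mean over all tested compounds plus 3 SD, cut at about 3.6% in these data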;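 note: 0% = DAX-1 cells with DMSO and 100% = cells lacking DAX-1 with DMSO; higher inhibition means more luminescence from relief of DAX-1 repression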
JMJD2C inh: inhibitors of GASC-1 histone demethylase, primary screen, biochemical, fluorescence, DELFIA europium | GST-JMJD2C(1-420) H3K9me3 demethylation | Lysine-specific demethylase 4C (Homo sapiens), Q9H3R0 | inhibition, % at 2.35 µM | hit rate 0.069% among 330,000 | AID 2099, 2009;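 active = more than half of a compound's replicate wells show inhibition beyond 50%, single wells judged on their own value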;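 note: signal counts dimethyl H3K9 product captured on neutravidin plate; 0% = median of DMSO wells and 100% = 0.3 times that DMSO median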
NR2E3 ag-2: NR2E3 agonists in two-hybrid cells, primary screen, cell-based, luminescence, CHO-S, Gal4-NCOR/VP16-NR2E3 | Photoreceptor-specific nuclear receptor (Homo sapiens), Q9Y5X4 | luciferase | inhibition of corepressor binding, % at 3.98 µM | hit rate 0.35% among 360,000 | AID 602229, 2012;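 active = inhibition above the mean of all tested compounds plus 3 SD, cut at about 70% in these data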;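 note: 0% = DMSO with NR2E3 transfected cells and 100% = cells lacking NR2E3 construct; higher means lower luciferase signal from less NR2E3 corepressor binding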
SMARCA2 act: SMARCA2 (BRM) function activators, primary screen, cell-based, luminescence, high throughput | AID 652017, 2013 | MG213 cells, MMTV-luciferase reporter, dexamethasone, overnight | activation, % at 9.1 µM | hit rate 1% among 370,000; in the data active = activation above about 7.8%;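 note: 0% = vehicle wells and 100% = reference activator wells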
NR2E3 ag conf: NR2E3 agonist confirmation in cells, cell-based, luminescence, CHO-S two-hybrid; shares compounds with NR2E3 ag-2; CHO-S mammalian two-hybrid NR2E3-NCOR, luciferase luminescence; inhibition, % at 3.98 µM; hit rate 51% among 2,300;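 active = average inhibition above a cutoff equal to the mean inhibition of all tested compounds plus one SD, cut at about 70% in these data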;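 note: 0% = DMSO in NR2E3 cells and 100% = DMSO in cells lacking NR2E3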
VP16 counter: GAL4-VP16 reporter modulators, confirmation, counter-screen for NR2E3 agonist project, cell-based, luminescence, CHO-S, high throughput. shares compounds with NR2E3 ag-2. CHO-S GAL4-VP16 luciferase reporter. inhibition, % at 3.98 µM. hit rate 29% among 2,300;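 active = mean inhibition above a cutoff equal to the average over all tested compounds plus one standard deviation, cut at about 70% in these data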;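 note: luciferase from a UAS reporter driven by GAL4-VP16 transactivation; 0% = DMSO with VP16-transfected cells and 100% = DMSO with cells lacking VP16; higher means less reporter light so more repression of VP16 activity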
DAX1 conf: DAX1 (NR0B1) inhibitors relieving SF-1 repression, confirmation, cell-based, luminescence, HEK293T, full-length DAX-1, SF-1 activated StAR promoter; AID 652134, 2013; inhibition, % at 6.8 µM; HEK293T StAR-promoter luciferase reporter, SF-1/DAX-1 repression; shares compounds with DAX1 inh-2; hit rate 87% among 2,400;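 active = inhibition above the average of every tested compound plus 3 SD, cut at about 3.8% in these data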;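 note: 0% = DAX-1 cells with DMSO and 100% = no DAX-1 control cells with DMSO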
SF1 mutant ctr: StAR reporter signal changes without DAX1, counter-screen for DAX1 inhibitor project, cell-based, luminescence, AF-2 mutant SF-1, transactivation; shares compounds with DAX1 inh-2; HEK293 StAR-luciferase, SF-1 AF2 mutant; inhibition, % at 6.8 µM; hit rate 78% among 2,400; AID 652136, 2013;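 active = inhibition above the mean of all tested compounds plus 3 SD, cut at about 3% in these data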;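 note: 0% = DAX-1 transfected cells with DMSO and 100% = cells without DAX-1 with DMSO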
SMARCA2 conf: SMARCA2 (BRM) function activators, confirmation, cell-based, luminescence, triplicate; shares compounds with SMARCA2 act; MG213 cells, MMTV-luciferase with dexamethasone, overnight; MG213 cells expressing E1A, Rb sequestered; DMSO wells 0%, reference activator 100%; activation, % at 9.1 µM; hit rate 30% among 3,500; AID 652260, 2013;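 active = activation above its plate's cutoff, the mean activation of tested wells plus 3 SD, cut at about 7.9% in these data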
VP16 Luc act: GAL4-VP16 luciferase reporter activation, counter-screen for SMARCA2 (BRM) activator project, cell-based, pG5luc, luminescence, high throughput. shares compounds with SMARCA2 act. HEK293 GAL4-VP16 pG5luc reporter; scaled: DMSO wells 0%, SAHA wells 100%. activation, % at 9.1 µM. hit rate 41% among 3,500. AID 686939, 2013;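 active = activation above the solvent-only control well mean plus 3 SD, averaged across control plates, cut at about 5.2% in these data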
Starred values were filed as active, the others as inactive; x = no result shown.

SMILES	NR2E3 ag-1	DAX1 inh-1	DAX1 inh-2	JMJD2C inh	NR2E3 ag-2	SMARCA2 act	DAX1 conf	SF1 mutant ctr	others
Cc1[nH]c2ccc(OC(F)(F)F)cc2c1CCNCc1cccc([N+](=O)[O-])c1	3	-2	0	39	1	-4	x	x
CC/C(=N\NC(=O)c1ccccc1Cl)c1c(O)n(C2CCCCC2)c(=O)[nH]c1=O	1	0	3	2	-13	4	x	x
Nc1ccccc1C(=O)OCCc1ccccc1	7	1	5.6*	-5	-166	4	13*	4.1*
C[C@H]1CCC/C=C/[C@@H]2C[C@H](O)C[C@H]2[C@H](O)/C=C/C(=O)O1	5	-3	4.4*	21	95*	-10	10*	2	NR2E3 ag conf=99*;VP16 counter=65
CCN1C(=O)C(=C/C=C/c2ccco2)C(=O)N(CC)C1=S	-1	2	0	38	-14	0	x	x
CN(C(=O)COC(=O)c1cn(C)c2ccccc12)C1CCCCC1	0	0	-1	17	-6	-1	x	x
CS(=O)(=O)N1Cc2cc(Br)ccc2-n2nncc2C1	x	x	0	x	x	7	x	x
CCOc1cccc(CNCCc2c(C)[nH]c3ccc(OC(F)(F)F)cc23)c1O	2	-4	-1	-10	98*	-6	x	x	NR2E3 ag conf=90*;VP16 counter=71
Cc1ccc2c(c1N)C(=O)c1ccccc1C2=O	0	1	5.3*	3	-78	3	11*	5.8*
COc1cc2nc(CN3CC=C(c4ccccc4)CC3)[nH]c(=O)c2cc1OC	0	6.0*	-1	8	90*	14*	x	x	NR2E3 ag conf=99*;VP16 counter=42;SMARCA2 conf=7;VP16 Luc act=-1
Cc1cc(OCC(=O)N2CCCN(C)CC2)ccc1Cl	3	0	5.2*	-14	-15	-1	3	0
CCOC(=O)[C@]12Cc3c(cc(OC)c(OC)c3OC)[C@H]1N(C)C(=O)c1cc(OC)ccc12	x	x	4.7*	x	-28	0	9.5*	14*
CN(C)c1nc(-c2ccccc2)[n+](C)s1	1	0	1	-2	-12	1	x	x
CC1CCCN(CC(=O)c2ccc(Cl)c(Cl)c2)C1 (stereo unspecified)	0	1	2	8	-22	-1	x	x
CCCCCN1C(=O)c2ccccc2[C@@]2(C(=O)OCC)Cc3cc(OC)ccc3[C@@H]12	x	x	0	x	-10	-6	x	x
COc1ccc(-c2cc(=Nc3ccccc3)c3cc(C)ccc3o2)cc1	0	-1	5.1*	32	-167	2	6.1*	4.3*
CC(=O)c1cccc(OCC(=O)N2CCN(CC(=O)Nc3cccc(F)c3)CC2)c1	2	0	1	-1	14	-4	x	x
CN(C)C(=O)Oc1ccc(-c2cn3cc(Cl)ccc3n2)cc1	-2	-1	6.1*	3	-102	8	16*	6.3*
Nc1cccc(SC2CC(=O)N(c3ccc(Cl)cc3C(=O)c3ccccc3)C2=O)c1 (stereo unspecified)	x	0	0	x	19	-5	x	x
COc1ccc(-c2cc(=NCCC(=O)O)c3cc(C)ccc3o2)cc1	x	2	7.0*	-7	-112	6	13*	8.8*
CCC1(OC(=O)CN)C(=O)OCc2c1cc1n(c2=O)Cc2cc3ccccc3nc2-1 (stereo unspecified)	4	-2	x	-6	93*	x	x	x	NR2E3 ag conf=94*;VP16 counter=56
COc1cc(N2C(=O)CC(=O)NC2=O)cc(OC)c1OC	0	-1	0	-10	-30	-2	x	x
CCC(=Nc1ccccc1N)c1c(O)[nH]c(=O)[nH]c1=O	0	3	1	14	-104	1	x	x
CCOC(=O)[C@]12Cc3ccccc3[C@H]1N(C(C)C)C(=O)c1cc(OC)ccc12	x	x	7.0*	x	-24	4	6.0*	16*
CCOC(=O)[C@]12Cc3c(cc(OC)c(OC)c3OC)[C@H]1N(C(C)C)C(=O)c1ccccc12	x	x	5.5*	x	11	2	4.6*	6.4*
CN1C(=O)NC(=O)C(N=Nc2ccc(Cl)cc2)C1=O (stereo unspecified)	x	-2	1	x	-23	-4	x	x
CC/C(=N\NC(=O)c1ccccc1)c1c(O)n(C2CCCCC2)c(=O)[nH]c1=O	-1	1	4.8*	5	-90	5	2	1
COc1ccc(-c2cc(=O)c3c(OC)c(OC)c(OC)cc3o2)cc1	0	-3	-2	1	-32	0	x	x
